# Measured values: ChEMBL document CHEMBL1128340, “Nonpeptidic inhibitors of human leukocyte elastase. 6. Design of a potent, intratracheally active, pyridone-based trifluoromethyl ketone” (J Med Chem, 1995)
# Active and inactive are the calls of the source. No cut-off for these calls is given here.
# Key:
# Cricetinae gen. sp. [1] = assay: Compound at an oral dose of 2.5 mg/Kg was tested in vivo in hamster for the inhibition of elastase-induced lung hemorrhage by acute hemorrhagic assay; Not statistically significant; type: functional, organism-based; details: Cricetulus griseus
# Cricetinae gen. sp. [2] = assay: Compound at an intratracheal dose of 100 nM was tested in vivo in hamster for the inhibition of elastase-induced lung hemorrhage by acute hemorrhagic assay; type: functional, Cricetulus griseus
# In short: (§1)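 Hamster acute hemorrhagic assay: test agent given intratracheally at 100 nmol/animal 30 min before intratracheal instillation of 50 μg HLE. Read-out is percent inhibition of elastase-induced lung hemorrhage versus controls. Significance is by Student's t test, P < 0.05; NS means not significant at that dose.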
# Neutrophil elastase = target: T1, Neutrophil elastase (Homo sapiens, UniProt P08246); assay: In vitro inhibition constant (Ki) against human leukocyte elastase (HLE-catalyzed hydrolysis of MeO-Suc-Ala-Ala-Pro-Ala-pNA)
# T1 sequence (P08246 whole entry): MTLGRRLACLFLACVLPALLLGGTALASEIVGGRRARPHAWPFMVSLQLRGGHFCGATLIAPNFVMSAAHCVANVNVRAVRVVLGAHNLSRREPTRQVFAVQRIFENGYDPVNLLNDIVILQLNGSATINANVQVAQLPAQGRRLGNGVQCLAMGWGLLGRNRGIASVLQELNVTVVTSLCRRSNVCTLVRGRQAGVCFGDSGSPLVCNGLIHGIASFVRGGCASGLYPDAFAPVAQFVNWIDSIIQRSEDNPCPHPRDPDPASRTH
# Cricetinae gen. sp. [3] = assay: Compound at an intratracheal dose of […] was tested in vivo in hamster for the inhibition of elastase-induced lung hemorrhage by acute hemorrhagic assay; Not statistically significant; type: functional, organism-based; details: Cricetulus griseus; in short: as §1
# Cricetinae gen. sp. [4] = assay: Compound at an oral dose of 5 mg/Kg was tested in vivo in hamster for the inhibition of elastase-induced lung hemorrhage by acute hemorrhagic assay; Not statistically significant; type: functional, organism-based; details: Cricetulus griseus
Ki (Neutrophil elastase) [nM],SMILES,inhibition (Cricetinae gen. sp. [1]),Inhibition (Cricetinae gen. sp. [2]) [%],inhibition (Cricetinae gen. sp. [3]),inhibition (Cricetinae gen. sp. [4])
9.4,CC(C)C(NC(=O)Cn1c(-c2ccccc2)ccc(NS(=O)(=O)c2ccc(C(=O)NS(=O)(=O)c3ccc(Cl)cc3)cc2)c1=O)C(=O)C(F)(F)F (stereo unspecified),inactive,96,,
,CC(C)C(NC(=O)Cn1c(-c2ccccc2)ccc(NC=O)c1=O)C(=O)C(F)(F)F (stereo unspecified),,,inactive,
18,Cc1ccccc1S(=O)(=O)NC(=O)c1ccc(S(=O)(=O)Nc2ccc(-c3ccccc3)n(CC(=O)NC(C(=O)C(F)(F)F)C(C)C)c2=O)cc1 (stereo unspecified),inactive,97,,
,CC(=O)Nc1ccc(S(=O)(=O)Nc2ccc(-c3ccccc3)n(CC(=O)NC(C(=O)C(F)(F)F)C(C)C)c2=O)cc1 (stereo unspecified),,95,,
,CC(C)C(NC(=O)Cn1c(-c2ccccc2)ccc(NS(=O)(=O)c2ccccc2)c1=O)C(=O)C(F)(F)F (stereo unspecified),,,inactive,inactive
8,COc1ccc(S(=O)(=O)N[C@H](C(=O)N2CCC[C@H]2C(=O)NC(C(=O)C(F)(F)F)C(C)C)C(C)C)cc1 (stereo partly specified),,,,
